The source made the active and inactive calls. No cut-off for these calls is given here.

Data set [1] can be described thus: Tested for its effect on contraction of frog rectus abdominis muscle, expressed as equipotent molar ratio relative to carbamylcholine. Type of data set: functional. An outline of the steps:
(§1)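 Rana pipiens rectus abdominis held at 20 °C in aerated Clark-Ringer solution, pH 7.4. Each drug concentration applied for 5 min. Equipotent molar ratio relative to carbachol determined in three-point assays.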

A short description of data set [2]: Acute toxicity in mice. The class given is organism-based. The settings on record: mouse, in vivo. Put shortly:
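Mice given compound intravenously; LD50 determined by the up and down method for small samples. Mortality counted at 15 min.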

The species named for data set [3] is Mus musculus. Briefly: Tested for mydriatic activity in mice, expressed as the dose required to cause half-maximal pupillary dilation. The class given is functional.
The species named for data set [4] is Mus musculus. Put plainly: Tested for tremorolytic activity in mice, expressed as dose required to double the dose of oxotremorine inducing a predetermined (grade 2) tremor intensity. Type of data set: functional. An outline of the steps:
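Antagonist given i.p. to groups of six or more mice at four linearly spaced doses including zero, 15 min before i.v. oxotremorine (log dose series, 0.1 log spacing). Median oxotremorine dose evoking grade 2 tremor estimated by Dixon up-and-down method, tremor scored visually over first 5 min. The antagonist dose doubling that median dose was found by linear regression.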

Data set [5] deals with T1, Muscarinic acetylcholine receptor (Homo sapiens) (UniProt P20309+P08173+P11229+P08172+P08912). Briefly: Tested for agonist activity at Muscarinic acetylcholine receptor in guinea pig ileum. The settings on record: Cavia porcellus, target entry is the homologue from another species. The class given is functional, tissue-based.
Data set [6] addresses T1, Muscarinic acetylcholine receptor (Homo sapiens). Briefly: Tested for agonist activity at muscarinic receptor in guinea pig ileum, expressed as equipotent molar ratio relative to carbamylcholine. The class given is functional, tissue-based. The conditions noted are these: Cavia porcellus.
The species named for data set [7] is Cavia porcellus. Put plainly: Percent occupancy for 50% response calculated from (100 x ED50)/(KA+ED50). The class given is functional. Put shortly: (§2)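 Isolated guinea pig ileum. Control agonist dose-response curves were run, then tissue treated with propylbenzilylcholine mustard 2×10⁻⁸ M for 15–20 min, cutting maximal response by 20–80%. Double-reciprocal plots of equieffective agonist concentrations before and after treatment gave K_A (Furchgott method). Relative efficacy was derived from K_A and ED50; occupancy for 50% response was taken as 100ED50/(K_A + ED50).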

Data set [8] is filed under the species Cavia porcellus. Put plainly: Relative efficacy calculated from KA and ED50 values. Type of data set: functional. Put shortly: as §2
Data set [9] has as its target T1, Muscarinic acetylcholine receptor (Homo sapiens). The conditions noted are these: Cavia porcellus; Ileum.
Data set [10] deals with frog. Briefly: Tested for its effect on contraction of frog rectus abdominis muscle, expressed as equipotent molar ratio relative to carbamylcholine; Inactive. Type of data set: functional, tissue-based. An outline of the steps: as §1
The target of data set [11] is T1, Muscarinic acetylcholine receptor (Homo sapiens). The conditions noted are these: Cavia porcellus; Ileum. The source holds these as a separate data set.

Take `C[C@@H]1CCC(=O)N1CC#CCN1CCCC1`: the EPMR in data set [1] was found to be 141. This compound had an LD50 in [2] of 45 µmol/kg. Further, the values for the ED50 in data set [3] and in data set [4] were 4.8 µmol/kg and 0.19 µmol/kg, respectively.

Regarding `C[C@H]1CCC(=O)N1CC#CC[N+](C)(C)C.[I-]`, the EPMR was 8.8 in [1] and 20 in data set [6]. The ED50 in data set [5] was 1.3. The LD50 in [2] stood at 3.5 µmol/kg.

With `C[C@@H](C#CCN1CCCC1)N1CCCC1=O`, in [4], the ED50 stood at 20 µmol/kg.

Take `C[C@H](C#CCN1CCCC1)N1CCCC1=O`: in data set [4], the ED50 amounted to 0.26 µmol/kg.

On to `C[C@H]1CCC(=O)N1CC#CCN1CCCC1`, for which the EPMR in data set [1] is listed as 132. The same compound registered an LD50 in data set [2] of 40 µmol/kg. In addition, the ED50 stood at 66 µmol/kg in data set [3] and 4.2 µmol/kg in data set [4].

`CN(C)CC#CCN1CCCC1=O`: the Occupancy in data set [7] is listed as 0.55%. Also, the Relative efficacy in data set [8] is recorded as 6.51. Moreover, the KA in data set [9] came to 22.9 µM l-1.

On to `CC1CCC(=O)N1CC#CCN(C)C` (racemic), for which the ED50 is 0.55 µM l-1 in data set [5] and 5.5 µmol/kg in data set [4]. The EPMR in data set [6] stood at 8.8.

For the compound `C[C@@H]1CCC(=O)N1CC#CCN(C)C`, the Occupancy in data set [7] is 11%. The Relative efficacy in [8] is recorded as 0.29. In [5], this compound came in with an ED50 of 0.29 µM l-1 and a KA of 2.34. Further, in [2], the LD50 was 426 µmol/kg. The same compound returned an ED50 in data set [4] of 2.4 µmol/kg. Also, the EPMR entry in [10] was “inactive”. For the same compound, the EPMR in [6] was 4.6.

Consider `C[C@@H]1CCC(=O)N1CC#CC[N+](C)(C)C.[I-]`, for which the results for the EPMR in data set [1] and in data set [6] were 10 and 1.2, respectively. In data set [5], this compound came in with an ED50 of 0.076. Besides, the median lethal dose (LD50) in data set [2] came out at 8.9 µmol/kg.

Consider `CN1[C@@H]2CC[C@H]1C[C@@H](OC(=O)C(CO)c1ccccc1)C2` (stereo partly drawn) [ATROPINE], for which the ED50 in [4] turned out to be 0.86 µmol/kg.

As to `C[C@H]1CCC(=O)N1CC#CCN(C)C`, the ED50 in data set [5] stood at 4.6 µM l-1; in data set [4], 50 µmol/kg. In addition, the median lethal dose (LD50) in data set [2] was 183 µmol/kg. In addition, the EPMR result in data set [10] was “inactive”. Moreover, the EPMR in [6] amounted to 73.9.

For the compound `O=C1CCCN1CC#CCN1CCCC1` [OXOTREMORINE], the Occupancy in data set [7] was 3.5%. The Relative efficacy in data set [8] was 1. Further, the EPMR in [1] came to 49; in data set [6], 0.42. In data set [9], this compound yielded a KA of 0.68. Also, in data set [2], the LD50 was 6.7 µmol/kg. In data set [11], this compound showed an ED50 of 0.026 µM l-1.

`CC1CCC(=O)N1CC#CCN1CCCC1` (racemic): in data set [1], the EPMR came to 116. The ED50 in data set [3] was found to be 9 µmol/kg; in data set [4] it was 0.4 µmol/kg.

What is called LD50 is the dose expected to kill half of the subjects tested. Read a low LD50 as greater toxicity.

Values taken from ChEMBL document CHEMBL1122860, “Stereoselectivity of muscarinic receptors in vivo and in vitro for oxotremorine analogues. N-[4-(tertiary amino)-2-butynyl]-5-methyl-2-pyrrolidones” (J Med Chem, 1985).
